According to ChEMBL document CHEMBL1146521, “Sesquiterpene lactones from Anthemis altissima and their anti-Helicobacter pylori activity” (2003):
Values after ≈ are worked out from the molar mass of the structure shown. Active and inactive are the calls of the source. The calls are words filed in the database; no cut-off is given here.

Key:
Helicobacter pylori [1] = test: Antimicrobial activity against Helicobacter pylori isolates after 3 days under microaerobic condition by microdilution method
Proteus mirabilis = test: Antimicrobial activity against Proteus mirabilis isolates after 36 hrs under aerobic condition by microdilution method; format: functional
How it was run: (§1)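 Bacteria grown overnight at 37 °C in tryptone soya broth (~10^9 cells/mL), then diluted in sterile saline to about 1.0 × 10^5 per well. Broth serial microdilution with compounds predissolved in DMSO, at final […]; DMSO ≤1%. Incubated 36 h at 37 °C. MIC = lowest concentration with no visible growth under binocular microscope. Inocula checked on TSA. Controls: DMSO, streptomycin.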

Pseudomonas aeruginosa = test: Antimicrobial activity against Pseudomonas aeruginosa ATCC 27853 after 36 hrs under aerobic condition by microdilution method; format: functional, organism-based
How it was run: as §1

Escherichia coli = test: Antimicrobial activity against Escherichia coli ATCC 35218 after 36 hrs under aerobic condition by microdilution method; format: functional; conditions: ATCC 35218, 36 h
How it was run: as §1

Bacillus cereus = test: Antimicrobial activity against Bacillus cereus isolate after 36 hrs under aerobic condition by microdilution method; format: functional
How it was run: as §1

Staphylococcus aureus = test: Antimicrobial activity against Staphylococcus aureus ATCC 6538 after 36 hrs under aerobic condition by microdilution method; format: functional; conditions: ATCC 6538, 36 h
How it was run: as §1

Micrococcus flavus = test: Antimicrobial activity against Micrococcus flavus ATCC 10240 after 36 hrs under aerobic condition by microdilution method; format: functional; conditions: ATCC 10240, 36 h
How it was run: as §1

Helicobacter pylori [2] = test: Antimicrobial activity against Helicobacter pylori isolates after 36 hrs under […] condition by microdilution method; format: functional

| SMILES | MIC (Helicobacter pylori [1]) [µg/mL] | Activity (Proteus mirabilis) | Activity (Pseudomonas aeruginosa) | MIC (Escherichia coli) [µg/mL] | MIC (Bacillus cereus) [µg/mL] | MIC (Staphylococcus aureus) [µg/mL] | MIC (Micrococcus flavus) [µg/mL] | Activity (Helicobacter pylori [1]) | Activity (Helicobacter pylori [2]) | MIC (Proteus mirabilis) [µg/mL] |
| --- | --- | --- | --- | --- | --- | --- | --- | --- | --- | --- |
| COc1c(-c2ccc(O)c(O)c2)oc2cc(O)cc(O)c2c1=O [3-O-METHYLQUERCETIN] | 12.5 (≈ 39.5 µM) | inactive | inactive | 50 (≈ 158 µM) | – | – | – | – | – | – |
| O=C(/C=C/c1ccc(O)c(O)c1)O[C@@H]1C[C@](O)(C(=O)O)C[C@@H](O)[C@H]1O [CHLOROGENIC ACID] | 6.25 (≈ 17.6 µM) | inactive | inactive | – | – | – | – | – | – | – |
| O=c1c(O)c(-c2ccc(O)c(O)c2)oc2cc(O)cc(O)c12 [QUERCETIN] | 50 (≈ 165 µM) | inactive | inactive | – | 50 (≈ 165 µM) | – | – | – | – | – |
| O=C1C[C@@H](c2ccc(O)c(O)c2)Oc2cc(O)cc(O)c21 [ERIODICTYOL] | 50 (≈ 173 µM) | inactive | inactive | – | – | – | – | – | – | – |
| C=C1C(=O)O[C@H]2CC(=C)[C@@H](O)CC/C(C)=C/[C@@H](O)[C@H]12 [TATRIDIN B] | 50 (≈ 189 µM) | inactive | inactive | 50 (≈ 189 µM) | 50 (≈ 189 µM) | 50 (≈ 189 µM) | 50 (≈ 189 µM) | – | – | – |
| C=C1C(=O)O[C@H]2C[C@@]3(C)[C@H](O)CCC(=C)[C@@H]3[C@@H](O)[C@H]12 | 50 (≈ 189 µM) | inactive | inactive | 50 (≈ 189 µM) | 50 (≈ 189 µM) | 50 (≈ 189 µM) | 50 (≈ 189 µM) | – | – | – |
| O=C1c2c(O)cc(O)cc2O[C@H](c2ccc(O)c(O)c2)[C@H]1O [(+)-TAXIFOLIN] | 25 (≈ 82.2 µM) | inactive | inactive | – | – | – | – | – | – | – |
| O=c1cc(-c2ccc(O)cc2)oc2cc(O)cc(O)c12 | – | inactive | inactive | – | – | – | – | inactive | – | – |
| O=c1c(O[C@@H]2O[C@H](CO)[C@@H](O)[C@H](O)[C@H]2O)c(-c2ccc(O)c(O)c2)oc2cc(O)cc(O)c12 [ISOQUERCETIN] | 25 (≈ 53.8 µM) | inactive | inactive | – | – | – | – | – | – | – |
| C=C1C(=O)O[C@H]2/C=C(\C)[C@@H](O)CC/C(C)=C/[C@@H](O)[C@H]12 [TATRIDIN A] | 12.5 (≈ 47.3 µM) | inactive | inactive | – | 50 (≈ 189 µM) | 50 (≈ 189 µM) | – | – | – | – |
| C=C1C(=O)O[C@H]2C[C@@]3(C)[C@H](O)CC=C(C)[C@@H]3[C@@H](O)[C@H]12 | 12.5 (≈ 47.3 µM) | inactive | inactive | – | 25 (≈ 94.6 µM) | 50 (≈ 189 µM) | – | – | – | – |
| COc1cc(-c2oc3cc(O)cc(O)c3c(=O)c2O)ccc1O | – | inactive | inactive | – | – | – | – | – | inactive | – |
| CN[C@@H]1[C@H](O[C@H]2[C@H](O[C@H]3[C@H](O)[C@@H](O)[C@H](N=C(N)N)[C@@H](O)[C@@H]3N=C(N)N)O[C@@H](C)[C@]2(O)C=O)O[C@@H](CO)[C@H](O)[C@H]1O [STREPTOMYCIN] | – | – | – | 200 (≈ 344 µM) | 100 (≈ 172 µM) | 100 (≈ 172 µM) | 100 (≈ 172 µM) | – | – | 400 (≈ 688 µM) |
| COc1cc(O)c2c(=O)c(O)c(-c3ccc(O)c(O)c3)oc2c1 [RHAMNETIN] | 50 (≈ 158 µM) | inactive | inactive | – | – | – | – | – | – | – |
| C=C1C(=O)O[C@H]2C[C@@]3(C)[C@H](C(C)=CC[C@@H]3O)[C@@H](O)[C@H]12 [ALTISSIN] | 50 (≈ 189 µM) | inactive | inactive | – | 12.5 (≈ 47.3 µM) | 50 (≈ 189 µM) | – | – | – | – |
| COc1ccc(-c2oc3cc(O)c(OC)c(O)c3c(=O)c2OC)cc1O | – | inactive | inactive | – | – | – | – | – | – | – |
| COc1ccc(-c2oc3cc(O)cc(O)c3c(=O)c2O)cc1 [KAEMPFERIDE] | 6.25 (≈ 20.8 µM) | inactive | inactive | – | 25 (≈ 83.3 µM) | – | 50 (≈ 167 µM) | – | – | – |
